The source of these data is ChEMBL document CHEMBL2434951, “Synthesis and antimicrobial activity of polyhalobenzonitrile quinazolin-4(3H)-one derivatives” (2013).

Holding throughout (assay type): functional
One assay deals with Candida albicans. Description: Antifungal activity against Candida albicans ATCC 10231 assessed as growth inhibition at 1000 ug/mL after 24 hrs by disk diffusion assay. In a few lines: (§1)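 Disk diffusion on nutrient agar, inoculum spread evenly. Disks of 6 mm Whatman No. 1 paper, dry-heat sterilized at 121 °C for 1 h, soaked in test compound at 1000 (micro)g/mL. Norfloxacin and chlorothalonil disks as positive controls, DMSO disks as negative control. Plates incubated 24 h at 37 °C. Inhibition zone diameter measured in mm.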
(Agar diffusion results depend on both activity and mobility in agar.)

Another assay relates to Pseudomonas aeruginosa. Description: Antibacterial activity against Pseudomonas aeruginosa ATCC 15442 assessed as growth inhibition at 1000 ug/mL after 24 hrs by disk diffusion assay. Conditions: for zone of inhibition at 1000 µg/mL: ATCC 15442, 24 h, read-out: DIZ. Put shortly:
as §1

For a further assay, the system named is Bacillus cereus. The assay is described as follows: Antibacterial activity against Bacillus cereus ATCC 14579 assessed as growth inhibition at 1000 ug/mL after 24 hrs by disk diffusion assay. Conditions: for zone of inhibition at 1000 µg/mL: ATCC 14579, 24 h, read-out: DIZ. In a few lines: as §1
A further assay deals with Staphylococcus aureus. Description: Antibacterial activity against Staphylococcus aureus ATCC 6538 assessed as growth inhibition at 1000 ug/mL after 24 hrs by disk diffusion assay. As to conditions: for zone of inhibition at 1000 µg/mL: ATCC 6538, 24 h, read-out: DIZ. In a few lines: as §1
In the next assay the test system is Escherichia coli. The assay is described as follows: Antibacterial activity against Escherichia coli ATCC 8099 assessed as growth inhibition at 1000 ug/mL after 24 hrs by disk diffusion assay. Conditions: for zone of inhibition at 1000 µg/mL: ATCC 8099, 24 h, read-out: DIZ. Put shortly: as §1

Activity calls are given as the source filed them. The rule behind the calls is not given here.

In the case of `Cc1cccc(Nc2ccc(N)c3nc[nH]c(=O)c23)c1`, the “diameter of the inhibition zone (DIZ)” value in the assay with Candida albicans, in the assay on Pseudomonas aeruginosa, with Bacillus cereus and in the assay on Staphylococcus aureus was “inactive” each time. In the assay with Escherichia coli, the zone of inhibition at 1000 µg/mL turned out to be 6.5 mm.
Consider `Nc1ccc(N2CCCCC2)c2c(=O)[nH]cnc12`, for which the “diameter of the inhibition zone (DIZ)” value in the assay on Candida albicans, with Pseudomonas aeruginosa, in the assay with Bacillus cereus and in the assay on Staphylococcus aureus was “inactive” each time. In the assay on Escherichia coli, the zone of inhibition at 1000 µg/mL was 7.8 mm.
On to `CN(C)c1ccc(N)c2nc[nH]c(=O)c12`, for which the “diameter of the inhibition zone (DIZ)” value in the assay on Candida albicans, with Pseudomonas aeruginosa, in the assay with Bacillus cereus and in the assay with Staphylococcus aureus was “inactive” throughout. Further, in the assay with Escherichia coli, the zone of inhibition at 1000 µg/mL worked out at 8.5 mm.
As to `CCN(CC)c1ccc(N)c2nc[nH]c(=O)c12`, the “diameter of the inhibition zone (DIZ)” value with Candida albicans was “inactive”. The zone of inhibition at 1000 µg/mL with Pseudomonas aeruginosa came to 7.5 mm; in the assay with Bacillus cereus it was 6 mm; in the assay with Staphylococcus aureus, 7.3 mm; in the assay on Escherichia coli it was 6 mm.
For the compound `Nc1ccc(Nc2ccc(Cl)cc2)c2c(=O)[nH]cnc12`, the “diameter of the inhibition zone (DIZ)” value in the assay with Candida albicans, with Pseudomonas aeruginosa, in the assay with Bacillus cereus, in the assay with Staphylococcus aureus and in the assay with Escherichia coli was “inactive” throughout.
On to `Cc1ccc(Nc2ccc(N)c3nc[nH]c(=O)c23)cc1C`, for which the “diameter of the inhibition zone (DIZ)” value in the assay on Candida albicans, in the assay on Pseudomonas aeruginosa, in the assay on Bacillus cereus and in the assay on Escherichia coli was “inactive” each time. Also, the zone of inhibition at 1000 µg/mL in the assay on Staphylococcus aureus is 6.5 mm.
As for `Nc1ccccc1Nc1ccc([N+](=O)[O-])c2nc[nH]c(=O)c12`, the “diameter of the inhibition zone (DIZ)” value in the assay on Candida albicans, in the assay on Pseudomonas aeruginosa, in the assay with Bacillus cereus and with Staphylococcus aureus was “inactive” each time. Also, the zone of inhibition at 1000 µg/mL with Escherichia coli turned out to be 7.8 mm.
Take `Cc1ccc(Nc2ccc(N)c3nc[nH]c(=O)c23)cc1`: the “diameter of the inhibition zone (DIZ)” value in the assay on Candida albicans, with Pseudomonas aeruginosa, in the assay with Bacillus cereus, in the assay on Staphylococcus aureus and in the assay on Escherichia coli was “inactive” in each case.
Turning to `Nc1ccc(Nc2ccc(F)cc2)c2c(=O)[nH]cnc12`, the “diameter of the inhibition zone (DIZ)” value with Candida albicans, in the assay on Staphylococcus aureus and with Escherichia coli was “inactive” each time. For the same compound, the zone of inhibition at 1000 µg/mL in the assay on Pseudomonas aeruginosa and in the assay on Bacillus cereus was 6 mm throughout.
As for `CCN(CC)c1ccc(Nc2c(Cl)c(Cl)c(C#N)c(Cl)c2C#N)c2nc[nH]c(=O)c12`, the “diameter of the inhibition zone (DIZ)” value with Candida albicans is “inactive”. For the same compound, the zone of inhibition at 1000 µg/mL in the assay on Pseudomonas aeruginosa was found to be 7.5 mm; in the assay with Bacillus cereus, 6 mm; in the assay with Staphylococcus aureus, 7.7 mm; with Escherichia coli, 6 mm.
Consider `Cc1cc(C)cc(Nc2ccc(N)c3nc[nH]c(=O)c23)c1`, for which the “diameter of the inhibition zone (DIZ)” value with Candida albicans, in the assay on Staphylococcus aureus and in the assay on Escherichia coli was “inactive” throughout. Further, the zone of inhibition at 1000 µg/mL with Pseudomonas aeruginosa stood at 6.3 mm; with Bacillus cereus it was 6 mm.
